Measured values: ChEMBL document CHEMBL1153317, “Design, synthesis, and structure-activity relationship of novel CCR2 antagonists” (Bioorg Med Chem Lett, 2009)

Experiments:
[1] = target: T1, C-C chemokine receptor type 2 (Homo sapiens, UniProt P41597); experiment: Displacement of [125I]hMCP1 from human CCR2 receptor expressed in CHO cells; type: cell-based
How it was run: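 CHO cells expressing human CCR2b (5 × 10⁴) incubated 60 min at room temperature with ¹²⁵I-hMCP-1 (20–50 pM) plus varied competitor concentrations in 50 mM Hepes, 5 mM MgCl₂, 1 mM CaCl₂, pH 7.4. Stopped by filtration on polyethyleneimine-presoaked GF/B filters, washed with 25 mM Hepes pH 7.5/500 mM NaCl. IC50 is the average of triplicate measurements.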
Target sequence in this assay (P41597 whole entry): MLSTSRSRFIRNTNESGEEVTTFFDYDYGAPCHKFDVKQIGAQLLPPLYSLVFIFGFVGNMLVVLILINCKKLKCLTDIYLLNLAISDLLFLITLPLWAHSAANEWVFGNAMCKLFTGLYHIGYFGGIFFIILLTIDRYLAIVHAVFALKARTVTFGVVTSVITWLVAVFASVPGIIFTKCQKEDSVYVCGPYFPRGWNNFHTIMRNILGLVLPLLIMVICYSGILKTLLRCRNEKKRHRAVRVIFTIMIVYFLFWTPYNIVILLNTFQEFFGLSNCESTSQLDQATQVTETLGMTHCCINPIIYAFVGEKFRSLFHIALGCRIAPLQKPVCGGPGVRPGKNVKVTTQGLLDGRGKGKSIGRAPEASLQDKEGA

[2] = target: T1, C-C chemokine receptor type 2; experiment: Displacement of [125I]hMCP1 from human CCR2 receptor expressed in CHO cells at 1 uM; type: cell-based
Target sequence in this assay (P41597 whole entry, looked up): as the sequence (P41597 whole entry) above

[3] = Oral bioavailability in rhesus monkey at 2 mg/kg; type: ADME, organism-based, Macaca mulatta; settings: in vivo
[4] = Tmax in rhesus monkey at 2 mg/kg, po; type: ADME, organism-based, Macaca mulatta; set-up: dose 2 mg/kg, route oral; settings: in vivo
[5] = Cmax in Beagle dog at 2 mg/kg, po; type: ADME, organism-based, Canis lupus familiaris; set-up: dose 2 mg/kg, route oral; settings: in vivo
[6] = Tmax in Sprague-Dawley rat at 3 mg/kg, po; type: ADME, organism-based; set-up: dose 3 mg/kg, route oral; settings: in vivo
[7] = AUC in Sprague-Dawley rat at 3 mg/kg, po; type: ADME, organism-based; set-up: dose 3 mg/kg, route oral; settings: plasma
[8] = Cmax in Sprague-Dawley rat at 3 mg/kg, po; type: ADME, organism-based; set-up: dose 3 mg/kg, route oral; settings: in vivo
[9] = Oral bioavailability in Beagle dog at 2 mg/kg; type: ADME, organism-based, Canis lupus familiaris; settings: in vivo
[10] = Oral bioavailability in Sprague-Dawley rat at 3 mg/kg; type: ADME, organism-based; settings: in vivo
[11] = AUC in Beagle dog at 2 mg/kg, po; type: ADME, organism-based, Canis lupus familiaris; set-up: dose 2 mg/kg, route oral; settings: plasma
[12] = Tmax in Beagle dog at 2 mg/kg, po; type: ADME, organism-based, Canis lupus familiaris; set-up: dose 2 mg/kg, route oral; settings: in vivo
[13] = Cmax in rhesus monkey at 2 mg/kg, po; type: ADME, organism-based, Macaca mulatta; set-up: dose 2 mg/kg, route oral; settings: in vivo
[14] = AUC in rhesus monkey at 2 mg/kg, po; type: ADME, organism-based, Macaca mulatta; set-up: dose 2 mg/kg, route oral; settings: plasma

Compound | IC50 [1] [µM] | also measured
CC(C)[C@]1(C(=O)NCc2cc(C(F)(F)F)cc(C(F)(F)F)c2)CC[C@@H](NC2CCS(=O)(=O)CC2)C1 | 0.631 | 
CC(C)[C@]1(C(=O)NCc2cc(C(F)(F)F)cc(C(F)(F)F)c2)CC[C@@H](NC2CCCOCC2)C1 (some centres undefined) | 0.03 | 
CC(C)[C@]1(C(=O)NCc2cc(C(F)(F)F)cc(C(F)(F)F)c2)CC[C@@H](NC2CCNCC2)C1 |  | Activity [2]: 21%
CC(C)[C@]1(C(=O)NCc2cc(C(F)(F)F)cc(C(F)(F)F)c2)CC[C@@H](NC2CCc3ccccc3C2)C1 (some centres undefined) | 0.239 | 
CC(C)[C@]1(C(=O)NCc2cc(C(F)(F)F)cc(C(F)(F)F)c2)CC[C@@H](NC2CCc3ccccc32)C1 (some centres undefined) | 0.077 | 
CC(C)[C@]1(C(=O)NCc2cc(C(F)(F)F)cc(C(F)(F)F)c2)CC[C@@H](NC2CCOCC2)C1 | 0.0046 | 
CC(C)[C@]1(C(=O)NCc2cc(C(F)(F)F)cc(C(F)(F)F)c2)CC[C@@H](NC2CCC2)C1 | 0.193 | 
CC(C)[C@]1(C(=O)NCc2cc(C(F)(F)F)cc(C(F)(F)F)c2)CC[C@@H](N[C@H]2CCOC[C@H]2C)C1 |  | bioavailability [3]: 2%; Tmax [4]: 60 min; Cmax [5]: 422 nM; Tmax [6]: 15 min; AUC [7]: 0.76 µM·h; Cmax [8]: 735 nM; bioavailability [9]: 28%; bioavailability [10]: 42%; AUC [11]: 0.62 µM·h; Tmax [12]: 45 min; Cmax [13]: 4 nM; AUC [14]: 0.01 µM·h
CC(C)[C@]1(C(=O)NCc2cc(C(F)(F)F)cc(C(F)(F)F)c2)CC[C@@H](NC2CCCOC2)C1 (some centres undefined) | 0.056 | 
CC(C)[C@]1(C(=O)NCc2cc(C(F)(F)F)cc(C(F)(F)F)c2)CC[C@@H](NC2CCCCC2)C1 | 0.064 | 
CC(C)[C@]1(C(=O)NCc2cc(C(F)(F)F)cc(C(F)(F)F)c2)CC[C@@H](NCC2CCOCC2)C1 | 0.362 | 
CC(C)[C@]1(C(=O)NCc2cc(C(F)(F)F)cc(C(F)(F)F)c2)CC[C@@H](NC2CCOCC2(O)C(F)(F)F)C1 (some centres undefined) | 0.765 | 
CC(C)[C@]1(C(=O)NCc2cc(C(F)(F)F)cc(C(F)(F)F)c2)CC[C@@H](NC2CCOc3ccccc32)C1 (some centres undefined) | 0.419 | 
CC(C)[C@]1(C(=O)NCc2cc(C(F)(F)F)cc(C(F)(F)F)c2)CC[C@@H](NC2CCCCCC2)C1 | 0.175 | 
CC(C)[C@]1(C(=O)NCc2cc(C(F)(F)F)cc(C(F)(F)F)c2)CC[C@@H](NC2CCOCC2(C)C)C1 (some centres undefined) | 0.23 | 
CC(C)[C@]1(C(=O)NCc2cc(C(F)(F)F)cc(C(F)(F)F)c2)CC[C@@H](NC2CCCC2)C1 | 0.156 | 
Cc1ccc(-c2ccc3c(c2)C=C(C(=O)Nc2ccc(C[N+](C)(C)C4CCOCC4)cc2)CCC3)cc1 | 0.028 | 
CC(C)[C@]1(C(=O)NCc2cc(C(F)(F)F)cc(C(F)(F)F)c2)CC[C@@H](NC2Cc3ccccc3C2)C1 | 0.187 | 
CC(C)[C@]1(C(=O)NCc2cc(C(F)(F)F)cc(C(F)(F)F)c2)CC[C@@H](NC2CCSCC2)C1 | 0.022 | 
CC(C)[C@]1(C(=O)NCc2cc(C(F)(F)F)cc(C(F)(F)F)c2)CC[C@@H](NC2CCSC2)C1 (some centres undefined) | 0.036 | 
CC1COCC(C)C1N[C@@H]1CC[C@@](C(=O)NCc2cc(C(F)(F)F)cc(C(F)(F)F)c2)(C(C)C)C1 (some centres undefined) | 0.007 | 

More lines, main results first:

IC50 [1] [µM] | Compound | also measured
0.0143 | CC(C)[C@]1(C(=O)NCc2cc(C(F)(F)F)cc(C(F)(F)F)c2)CC[C@@H](NC2CCOCC2F)C1 (stereo in doubt; 64) | 
0.004 | CC1COCCC1N[C@@H]1CC[C@@](C(=O)NCc2cc(C(F)(F)F)cc(C(F)(F)F)c2)(C(C)C)C1 (stereo in doubt; 58) | 
0.0012 | CC1COCCC1N[C@@H]1CC[C@@](C(=O)NCc2cc(C(F)(F)F)cc(C(F)(F)F)c2)(C(C)C)C1 (stereo in doubt; 59) | 
0.259 | CC(C)[C@]1(C(=O)NCc2cc(C(F)(F)F)cc(C(F)(F)F)c2)CC[C@@H](NC2CCOCC2F)C1 (stereo in doubt; 63) | 
0.006 | CC(C)[C@]1(C(=O)NCc2cc(C(F)(F)F)cc(C(F)(F)F)c2)CC[C@@H](NC2CCOCC2F)C1 (stereo in doubt; 50) | 
0.0078 | CCCC1COCCC1N[C@@H]1CC[C@@](C(=O)NCc2cc(C(F)(F)F)cc(C(F)(F)F)c2)(C(C)C)C1 (some centres undefined) | 
0.028 | CC1CC(N[C@@H]2CC[C@@](C(=O)NCc3cc(C(F)(F)F)cc(C(F)(F)F)c3)(C(C)C)C2)CCO1 (some centres undefined) | 
0.042 | CC1COCCC1N[C@@H]1CC[C@@](C(=O)NCc2cc(C(F)(F)F)cc(C(F)(F)F)c2)(C(C)C)C1 (stereo in doubt; 57) | 
0.003 | CCC1COCCC1N[C@@H]1CC[C@@](C(=O)NCc2cc(C(F)(F)F)cc(C(F)(F)F)c2)(C(C)C)C1 (stereo in doubt; 46) | 
0.141 | CCC1COCCC1N[C@@H]1CC[C@@](C(=O)NCc2cc(C(F)(F)F)cc(C(F)(F)F)c2)(C(C)C)C1 (stereo in doubt; 60) | 
0.085 | CC(C)[C@]1(C(=O)NCc2cc(C(F)(F)F)cc(C(F)(F)F)c2)CC[C@@H](NC2CCOC2)C1 (some centres undefined) | 
0.003 | CCC1COCCC1N[C@@H]1CC[C@@](C(=O)NCc2cc(C(F)(F)F)cc(C(F)(F)F)c2)(C(C)C)C1 (stereo in doubt; 62) | 
0.0055 | CC(C)[C@]1(C(=O)NCc2cc(C(F)(F)F)cc(C(F)(F)F)c2)CC[C@@H](NC2CCOCC2C(F)(F)F)C1 (some centres undefined) | 
0.051 | CC(C)[C@]1(C(=O)NCc2cc(C(F)(F)F)cc(C(F)(F)F)c2)CC[C@@H](NC2CCOCC2O)C1 (some centres undefined) | 
0.0015 | CC1COCCC1N[C@@H]1CC[C@@](C(=O)NCc2cc(C(F)(F)F)cc(C(F)(F)F)c2)(C(C)C)C1 (stereo in doubt; 45) | 
0.123 | CC(C)[C@]1(C(=O)NCc2cc(C(F)(F)F)cc(C(F)(F)F)c2)CC[C@@H](NC2CCOCC2C2CC2)C1 (some centres undefined) | 
0.0056 | CCC1COCCC1N[C@@H]1CC[C@@](C(=O)NCc2cc(C(F)(F)F)cc(C(F)(F)F)c2)(C(C)C)C1 (stereo in doubt; 61) | 
